Screens deposited in PubChem by several laboratories.
CTSL1 counter = counter-screen for PFM18AAP inhibitors: inhibitors of F. hepatica cathepsin L1; recombinant F. hepatica cathepsin L1, Z-Leu-Arg-MCA fluorescence; inhibition, % at 5.96 µM; hit rate 0.49% among 300,000; AID 1906;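 active means inhibition above the mean of all tested compounds plus 3 SD, set per screening campaign, cut at about 17% in these data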;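 further: 0% = plate median of test compound wells and 100% = 1 µM Z-Phe-Ala-diazomethylketone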
UCH37 inh = blocks the human deubiquitinase UCH37; Q9Y5K5; purified proteasome/UCH37, Ub-AMC cleavage fluorescence; inhibition, % (no concentration beside the values); hit rate 0.33% among 330,000;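 active means mean inhibition over replicate wells above about 20%, limit read from the data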;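 further: 0% = compound-free wells with enzyme and 100% = wells lacking proteasome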
Target sequence (Q9Y5K5 whole entry, looked up): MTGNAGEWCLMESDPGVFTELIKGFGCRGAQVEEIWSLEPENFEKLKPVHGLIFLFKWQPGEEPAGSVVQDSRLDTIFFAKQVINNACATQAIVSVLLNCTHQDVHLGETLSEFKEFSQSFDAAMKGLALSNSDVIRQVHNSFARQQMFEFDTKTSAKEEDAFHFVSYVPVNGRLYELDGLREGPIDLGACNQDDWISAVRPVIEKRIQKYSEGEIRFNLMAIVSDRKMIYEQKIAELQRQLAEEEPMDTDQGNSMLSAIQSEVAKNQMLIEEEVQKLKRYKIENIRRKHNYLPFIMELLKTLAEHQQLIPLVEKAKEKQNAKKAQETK
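assay system = human UCH37 enzyme supplied as purified proteasome complex | amount = proteasome at 0.15 nM in the dispensed enzyme solution | schedule = 30 min compound-proteasome preincubation then 25 min substrate reaction, room temperature | measured by = fluorescence, ex 355 nm, em 460 nm | benchmarks = no-proteasome wells (full inhibition) and compound-free wells (no inhibition)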
NRP1-CendR mod = alters CendR peptide binding to human NRP-1 | hit rate 0.85% among 360,000 | O14786 | inhibition, % at 25 µM | FAM-RPARPAR peptide binding to NRP-1, fluorescence polarization;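 active means inhibition or corrected inhibition above about 18%, plus a signal ratio from 0.5 to 1.5, limit read from the data, passing the limit was not always enough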
DAGLB inhibitor = diacylglycerol lipase beta (human) inhibition; HEK293T DAGLB membrane lysate, EnzChek fluorogenic substrate; hit rate 0.059% among 340,000; inhibition, % at 5.17 µM; Q8NCG7; in the data active means inhibition above about 34%;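 further: 0% = enzyme with vehicle and 100% = wells lacking enzyme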
MT1-MMP act inh = MT1-MMP (human) activation inhibition. P50281. HT1080 RFP-PRO-GFP cells, GFP/RFP ratio fluorescence, overnight; percent of plate control window, DMSO zero. GFP/RFP ratio change, % at 20 µM. hit rate 0.061% among 360,000;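 active means GFP/RFP ratio change of at least 30% with cell ATP level not reduced by more than half and red fluorescence within 50% of control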
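Assay system – RFP-PRO-GFP reporter HT1080 cells · Compound dosing – single dose of 20 µM compound, 1% DMSO final · Incubation – overnight compound exposure at 37 °C · Measure – GFP/RFP fluorescence ratio · Benchmarks – DMSO wells and RFP-L50D-GFP cells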
Starred values were filed as active, the others as inactive; i = inactive; nt = not tested or not shown. Rows were chosen to be rich in hits. Some 1.5% of all compounds tested hit in one or more screens of this group.

SMILES	CTSL1 counter	UCH37 inh	NRP1-CendR mod	DAGLB inhibitor	MT1-MMP act inh
CC(=O)N1CCN(S(=O)(=O)c2cccc(C(=O)NNC(=O)Cn3ccc(C(F)(F)F)n3)c2)CC1	-2	0	28*	-1	0
Cc1ccc(CN2CCN(Cc3ccncc3)CC2CCO)o1 (stereo not drawn)	12	0	4	1	2
COc1ccc(-n2c(C)cc(C(=O)Cn3nc(C(=O)O)c4ccccc4c3=O)c2C)cc1	0	1	30*	0	2
Cc1ccc(C=NNC(=O)CSc2nc3ccccc3o2)cc1	nt	3	nt	nt	nt
O=C(CNC(=O)c1cccc(F)c1)NN=Cc1cccnc1	nt	3	nt	nt	nt
O=C(Nc1ccccc1)O[C@@H]1C[C@H]2CCC(=O)N3CC[C@@H](C1)[C@@H]23	7	nt	nt	nt	nt
CC(=NNS(=O)(=O)c1ccc(C)c([N+](=O)[O-])c1)c1cc2ccccc2o1	nt	7	nt	nt	nt
O=C(/C=C/c1ccccc1)c1ccccn1	2	1	37*	-2	-10
COc1ccc(C=Nn2cncn2)cc1Cn1cc([N+](=O)[O-])cn1	nt	3	nt	nt	nt
CC(=NNS(=O)(=O)c1ccc(Br)cc1)c1c[nH]c2ccccc12	nt	1	nt	nt	nt
Cc1ccc(S(=O)(=O)/N=C2/C=C(Sc3ncn[nH]3)C(=O)c3ccccc32)c(C)c1	103*	nt	nt	nt	nt
c1cnc2ccc3ncccc3c2c1	-4	5	-2	-1	-2
COC(=O)C(CCC(C(=O)OC)N1C(=O)c2ccccc2C1=O)N1C(=O)c2ccccc2C1=O (stereo not drawn)	nt	nt	-6	-2	1
CC1CC(C)CN(C(=O)COC(=O)CN2C(=O)c3ccccc3C2=O)C1 (stereo not drawn)	nt	2	17	-2	0
CC[C@@H](CCC=C(C)C)C(=O)N(Cc1ccccc1)c1ccccc1	nt	4	-3	-14	-2
COc1ccc(OCC(=O)O/N=C(\N)Cc2ccc(Cl)cc2Cl)cc1	-14	2	46*	-27	0
CC(C)(C)c1ccc(C=NNC(=O)C2CCCC2)cc1	nt	-2	nt	nt	nt
C[C@@H]1CN([C@H](C)CO)C(=O)CCCn2nncc2CO[C@@H]1CN(C)C(=O)CCC(F)(F)F	nt	nt	27*	1	0
Cc1cccc(NCC(=O)N/N=C\c2cccc(Oc3ccccc3)c2)c1	-4	nt	-2	-4	0
Cc1ccccc1OCc1nc2ccccc2c(=O)n1N=Cc1cccc([N+](=O)[O-])c1	nt	1	nt	nt	nt
CN(C(=O)COC(=O)c1cc([N+](=O)[O-])ccc1N1CCOCC1)C1CCCCC1	nt	nt	10	-1	2
CCNC(=O)C1(C)CCCN(C(=O)c2nc(C)oc2C)C1 (stereo not drawn)	nt	nt	24*	nt	8
CC(=O)N1c2ccc3ccccc3c2C2C=CCC2C1c1ccc(Br)cc1 (stereo not drawn)	-2	nt	nt	nt	nt
Cc1csc(NC(=O)c2cc(-c3ccccc3)nc3ccccc23)n1	-3	-13	35*	-11	-20
Cc1cc(C)n(N=Cc2cc(Cl)cc(Cl)c2O)c(=O)c1	nt	-16	nt	nt	nt
SMILES	CTSL1 counter	UCH37 inh	NRP1-CendR mod	DAGLB inhibitor	MT1-MMP act inh
O=C(/C=C/Nc1ccc([N+](=O)[O-])cc1)c1ccc(Br)cc1	17*	nt	-23	2	-2
Cc1ccc(C=Nn2cnc3sc4c(c3c2=O)CCCC4)o1	nt	5	nt	nt	nt
Cc1cc(C=O)c(C)n1-c1ccc(N2CCCCC2)c([N+](=O)[O-])c1	-3	-2	41*	10	-10
COc1ccc2nc3cc(Cl)ccc3c(C#N)c2c1	19*	-13	1	2	-7
CC(C)(C)OC(=O)N1CCN(C(=O)c2[nH]cnc2C(=O)NCc2ccccc2)CC1	nt	1	33*	-1	7
Cn1c(=O)c(=O)n(C)c2cc(S(=O)(=O)CCC(=O)Nc3c(F)c(F)c(F)c(F)c3F)ccc21	3	-4	-2	0	-3
CCCn1nc2cc(C(=O)NCCc3ccc(C)cc3)ccc2c1OCC	0	-54	26*	-2	6
Cc1nnc(SCC(=O)Nc2nc(-c3ccccc3)cs2)n1N	-2	5	-8	0	1
CCc1ccc(S(=O)(=O)/N=C2\C=C(Nc3ccc(C(=O)O)cc3)C(=O)c3ccccc32)cc1	79*	nt	8	11	14
CCN1C[C@@H]2[C@@H]3C(=O)N(Cc4ccccc4)C(=O)[C@@H]3[C@](CC)(C1=O)N2C(=O)c1ccc(C(C)(C)C)cc1	nt	0	26*	-3	-2
CN(C)CCCN1C(=O)c2cccc3c(Br)ccc(c23)C1=O	5	-12	25*	1	-28
CC(O)(c1cccnc1)c1nc(/C=C/c2ccccc2)cs1 (stereo not drawn)	nt	nt	26*	nt	-2
COc1ccc(NC(C)=O)cc1NC(=O)c1c(C)noc1C	nt	nt	10	-1	2
CC(C)CNc1oc(-c2ccccc2Cl)nc1C#N	3	-32	26*	-3	2
Cc1ccc([N+](=O)[O-])cc1-c1ccc(C=NNC(=O)c2cc3c(ccc4ccccc43)o2)o1	nt	6	nt	nt	nt
Cc1c(-c2ccnc3cc(C(=O)O)nn23)cnn1C	1	i	10	1	-2
O=C1CC/C=C\C[C@@H](CC(=O)N(CCO)Cc2ccccc2)C(=O)NCCO1	nt	1	26*	2	2
CCc1onc(C)c1C(=O)Nc1cc(C)ccc1OC	-3	3	34*	-1	-2
CCCCCCN1C(=O)C(O)=C(C(C)=O)C1c1ccc(Cl)cc1 (stereo not drawn)	5	2	5	25	3
CC1(C)CC(=O)C2=C(C1)NC1=C(C(=O)c3ccccc31)C2c1ccc(O)cc1 (stereo not drawn)	2	6	10	22	10
COc1cccc(CC(NC(C)=O)C(=O)NC2CCN(C(=O)c3ccc(Cl)cc3)CC2)c1 (stereo not drawn)	nt	6	19*	-2	6
O=C1c2ccccc2C(=O)c2c1oc(C(F)(F)F)c2C(=O)c1ccccc1	26*	24*	2	2	-3
O=C(O)c1ccc(C=NNc2ncc(Cl)cc2Cl)cc1	nt	12	nt	nt	nt
Cc1ccc(OCC(=O)c2c(N)n(C)c(=O)n(C)c2=O)c([N+](=O)[O-])n1	nt	8	21*	-1	-11
CCC1(c2ccccc2)NC(=O)N(CC(=O)Nc2ccccc2C(=O)N2CCCCC2)C1=O (stereo not drawn)	3	5	21*	1	0
SMILES	CTSL1 counter	UCH37 inh	NRP1-CendR mod	DAGLB inhibitor	MT1-MMP act inh
C=CCC1(CC=C)CCCN1C(=O)c1cc(COc2cncc(Cl)c2)on1	4	nt	5	-11	-15
O=C(NCc1ccccc1)C1CCC1	2	0	40*	-2	-5
CC(C)(C)c1cccc(C=NO)c1O	nt	3	nt	nt	nt
O=C(NN=Cc1ccccc1C(=O)O)C(=O)N1CCCCC1	nt	4	nt	nt	nt
Cc1cc(SCC(=O)c2cc(C)n(C)c2C)nc2ccccc12	1	4	42*	-2	-1
O=C(c1n[nH]c2ccccc12)N1CCN(S(=O)(=O)c2ccc3ccccc3c2)CC1	2	0	47*	0	-1
CCOC(=O)c1ccc2[nH]c(C)c(C)c2c1	2	-2	46*	-1	3
N=C(N)c1ccc(N=Nc2c(O)ccc3c2[nH]c2ccccc23)cc1	nt	nt	72*	19	4
Cc1onc(-c2ccccc2)c1C(=O)NN=C/C=C/c1ccccc1	nt	2	nt	nt	nt
